Assay results published in ChEMBL document CHEMBL4808162, “Constraining the Side Chain of C-Terminal Amino Acids in Apelin-13 Greatly Increases Affinity, Modulates Signaling, and Improves the Pharmacokinetic Profile” (J Med Chem, 2021).
Peptide text beside a SMILES is read from it.

Assays:
[1] = test system: Rattus norvegicus; assay: Hypotensive effect in Sprague-Dawley rat assessed as drop in mean arterial blood pressure at 19.6 nmol/kg, iv bolus injection measured after 1 min; type: functional
Outline: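 Male Sprague-Dawley rats (250−300 g) under ketamine/xylazine (87/13 mg/kg i.m.) on a thermostatic pad. Mean arterial pressure recorded through a right carotid catheter. Saline vehicle bolus given, then 5 min later the peptide i.v. at 19.6 nmol/kg (n = 5) or 65 nmol/kg.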

[2] = target: T1, Apelin receptor (Homo sapiens, UniProt P35414); assay: Displacement of [125I] [NIe75,Tyr77]Pyr-apelin-13 from YFP-tagged human APJ receptor expressed in HEK293 cells incubated for 1 hr by gamma counting analysis; type: cell-based
T1 sequence (P35414 whole entry): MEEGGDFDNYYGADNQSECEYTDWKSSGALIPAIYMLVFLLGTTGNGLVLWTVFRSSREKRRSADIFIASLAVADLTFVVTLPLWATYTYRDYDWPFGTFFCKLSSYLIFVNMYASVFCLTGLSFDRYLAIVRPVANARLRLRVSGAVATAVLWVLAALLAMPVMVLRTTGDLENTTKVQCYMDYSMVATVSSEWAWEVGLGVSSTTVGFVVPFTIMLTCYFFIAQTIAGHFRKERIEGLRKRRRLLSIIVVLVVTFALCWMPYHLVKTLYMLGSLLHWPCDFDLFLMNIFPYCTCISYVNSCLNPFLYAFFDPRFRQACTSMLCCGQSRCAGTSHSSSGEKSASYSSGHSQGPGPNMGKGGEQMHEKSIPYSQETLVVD

[3] = target: T1, Apelin receptor; assay: Agonist activity at human APJ receptor expressed in HEK293T cells co-expressing Galphai1 RlucII assessed as dissociation of Galphai1 from Gbetta/gamma subunit measured using coelenterazine luciferase substrate incubated for 5 mins by BRET assay; type: functional, cell-based, HEK293
[4] = target: T1, Apelin receptor; assay: Agonist activity at human APJ receptor expressed in HEK293T cells co-expressing PDZ-Rho-Gef-RLucll and rGFP-CAAX assessed as induction of recruitment of Galpha12 to cell membrane using coelenterazine luciferase substrate incubated for 5 mins by BRET assay; type: functional, cell-based, HEK293
[5] = target: T1, Apelin receptor; assay: Agonist activity at human APJ receptor expressed in HEK293 cells co-expressing Rlucll-beta-arrestin2 assessed as induction of beta-arrestin2 recruitment to receptor incubated for 30 mins by BRET assay; type: functional, cell-based
[6] = Stability in Sprague-Dawley rat plasma assessed as half life measured up to 24 hrs by UPLC-MS analysis; type: ADME, cell-free
Outline: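 Peptide (6 μL of 1 mM aqueous solution) incubated with 27 μL male Sprague-Dawley rat plasma at 37 °C. Time points 0, 1, 2, 4, 7, 24 h, or 0–120 min for labile peptides. Reaction quenched with acetonitrile-ethanol containing N,N-dimethylbenzamide internal standard, filtered, then UPLC-MS. t1/2 from one-phase exponential decay; at least three experiments.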

[7] = target: Angiotensin-converting enzyme 2 (Rattus norvegicus, UniProt Q5EGZ1); assay: Stability of the compound assessed as recombinant rat ACE2-mediated degradation measured up to 24 hrs by UPLC-MS analysis; type: ADME
Outline: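 Recombinant rat ACE2 at 20 nM final in 100 mM Tris-HCl, 100 mM NaCl, 10 μM ZnCl2, pH 7.4. Peptide at 50 μM final with N,N-dimethylbenzamide internal standard, incubated 1, 2 and 24 h at 37 °C with shaking. Reaction stopped with EDTA; blank used pre-inactivated enzyme. Remaining peptide measured by UPLC-MS in SIM mode, oxidized forms summed; n = 3.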

[8] = AUCtot in Sprague-Dawley rat plasma at 3 mg/kg, iv bolus injection measured up to 240 mins by LC-MS/MS analysis; type: ADME, organism-based; set-up: route intravenous, dose 3 mg/kg, time <=240; details: in vivo, 4 h
Outline: (§1)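 Male Sprague-Dawley rats (250−300 g, 8−10 weeks), jugular vein catheter placed 24 h before dosing, n = 3. Single i.v. bolus in 0.9% saline at 3 mg/kg. Blood drawn at 5, 10, 30, 60, 120, 240 min into K2-EDTA tubes. Plasma cleaned by acetonitrile precipitation and HLB, then quantified by LC-MS/MS.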

[9] = Half life in Sprague-Dawley rat plasma at 3 mg/kg, iv bolus injection measured up to 240 mins by LC-MS/MS analysis; type: ADME, organism-based; outline: as §1
[10] = Clearance in Sprague-Dawley rat plasma at 3 mg/kg, iv bolus injection measured up to 240 mins by LC-MS/MS analysis; type: ADME, organism-based; outline: as §1

Angiotensin-converting enzyme 2, sequence (Q5EGZ1 whole entry): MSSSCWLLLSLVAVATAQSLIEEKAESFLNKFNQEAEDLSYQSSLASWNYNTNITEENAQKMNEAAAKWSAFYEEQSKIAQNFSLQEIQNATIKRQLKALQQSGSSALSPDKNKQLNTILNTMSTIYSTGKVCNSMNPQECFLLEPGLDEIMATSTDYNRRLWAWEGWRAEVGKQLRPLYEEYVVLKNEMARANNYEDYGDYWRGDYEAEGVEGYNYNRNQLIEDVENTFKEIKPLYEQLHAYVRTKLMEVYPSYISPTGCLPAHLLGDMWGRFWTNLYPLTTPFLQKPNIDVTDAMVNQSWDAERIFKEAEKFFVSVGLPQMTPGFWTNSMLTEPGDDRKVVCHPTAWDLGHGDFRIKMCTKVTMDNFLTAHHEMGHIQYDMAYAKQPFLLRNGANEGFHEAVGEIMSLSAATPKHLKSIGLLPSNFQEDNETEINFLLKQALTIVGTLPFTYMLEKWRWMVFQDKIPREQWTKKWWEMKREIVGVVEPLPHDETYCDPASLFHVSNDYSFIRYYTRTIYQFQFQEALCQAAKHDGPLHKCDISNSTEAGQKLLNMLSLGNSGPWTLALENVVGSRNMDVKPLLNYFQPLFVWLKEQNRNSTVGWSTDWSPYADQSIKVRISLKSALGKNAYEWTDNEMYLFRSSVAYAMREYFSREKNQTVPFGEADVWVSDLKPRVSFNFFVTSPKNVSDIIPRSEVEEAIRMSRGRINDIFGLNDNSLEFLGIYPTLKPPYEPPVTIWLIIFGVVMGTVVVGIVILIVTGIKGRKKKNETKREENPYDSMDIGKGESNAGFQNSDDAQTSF

Ki [2]	EC50 [3]	EC50 [4]	EC50 [5]	half-life [6]	Stabilty [7]	AUC [8]	half-life [9]	clearance [10]	Ki ([2]; hek293)	EC50 ([3]; hek293)	EC50 ([4]; hek293)	EC50 ([5]; hek293)	Structure (SMILES)	Activity [1]
0.08 nM	3.8 nM	2.8 nM	36 nM	7.3 h	Stable	0.12 mg·min/mL	0.433 h	27 mL/min/kg	–	–	–	–	CCCC[C@H](NC(=O)[C@@H]1CCCN1C(=O)CNC(=O)[C@H](CCCCN)NC(=O)[C@H](Cc1cnc[nH]1)NC(=O)[C@H](CO)NC(=O)[C@H](CC(C)C)NC(=O)[C@H](CCCNC(=N)N)NC(=O)[C@@H]1CCCN1C(=O)[C@H](CCCNC(=N)N)NC(=O)[C@@H]1CCC(=O)N1)C(=O)N[C@@H](Cc1cccc2ccccc12)C(=O)NC(Cc1ccccc1)(Cc1ccccc1)C(=O)O (HELM PEPTIDE1{[Glp].R.P.R.L.S.H.K.G.P.[Nle].[O=C([C@H](Cc1cccc2ccccc12)N[*:1])[*:2]].[O=C(O)C(Cc1ccccc1)(Cc1ccccc1)N[*:1]]}$$$$V2.0) [listing 2 of 2 here]	–
–	–	–	–	5.8 h	Stable	0.13 mg·min/mL	0.333 h	23 mL/min/kg	0.08 nM	2.5 nM	11 nM	25 nM	CCCC[C@H](NC(=O)[C@@H]1CCCN1C(=O)CNC(=O)[C@H](CCCCN)NC(=O)[C@H](Cc1cnc[nH]1)NC(=O)[C@H](CO)NC(=O)[C@H](CC(C)C)NC(=O)[C@H](CCCNC(=N)N)NC(=O)[C@@H]1CCCN1C(=O)[C@H](CCCNC(=N)N)NC(=O)[C@@H]1CCC(=O)N1)C(=O)N[C@H]1Cc2c([nH]c3ccccc23)CN([C@@H](Cc2ccccc2)C(=O)O)C1=O [listing 2 of 2 here]	–
0.4 nM	4.3 nM	111 nM	44 nM	5.3 h	–	–	–	–	–	–	–	–	CCCC[C@H](NC(=O)[C@@H]1CCCN1C(=O)CNC(=O)[C@H](CCCCN)NC(=O)[C@H](Cc1cnc[nH]1)NC(=O)[C@H](CO)NC(=O)[C@H](CC(C)C)NC(=O)[C@H](CCCNC(=N)N)NC(=O)[C@@H]1CCCN1C(=O)[C@H](CCCNC(=N)N)NC(=O)[C@@H]1CCC(=O)N1)C(=O)N[C@H](Cc1cccc2ccccc12)C(=O)N1Cc2ccccc2C(C)C1C(=O)O (stereo partly specified)	–
0.09 nM	1.6 nM	15 nM	32 nM	3.4 h	–	–	–	–	–	–	–	–	CCCC[C@H](NC(=O)[C@@H]1CCCN1C(=O)CNC(=O)[C@H](CCCCN)NC(=O)[C@H](Cc1cnc[nH]1)NC(=O)[C@H](CO)NC(=O)[C@H](CC(C)C)NC(=O)[C@H](CCCNC(=N)N)NC(=O)[C@@H]1CCCN1C(=O)[C@H](CCCNC(=N)N)NC(=O)[C@@H]1CCC(=O)N1)C(=O)N[C@@H](Cc1cccc2ccccc12)C(=O)N1Cc2ccccc2C[C@@H]1C(=O)O	–
1.01 nM	6 nM	25 nM	96 nM	7.8 h	–	–	–	–	–	–	–	–	CCCC[C@H](NC(=O)[C@@H]1CCCN1C(=O)CNC(=O)[C@H](CCCCN)NC(=O)[C@H](Cc1cnc[nH]1)NC(=O)[C@H](CO)NC(=O)[C@H](CC(C)C)NC(=O)[C@H](CCCNC(=N)N)NC(=O)[C@@H]1CCCN1C(=O)[C@H](CCCNC(=N)N)NC(=O)[C@@H]1CCC(=O)N1)C(=O)N[C@H](Cc1cccc2ccccc12)C(=O)N1Cc2[nH]c3ccccc3c2C[C@@H]1C(=O)O	–
–	–	–	–	0.2 h	Unstable	–	–	–	0.18 nM	3.8 nM	17 nM	38 nM	CCCC[C@H](NC(=O)[C@@H]1CCCN1C(=O)CNC(=O)[C@H](CCCCN)NC(=O)[C@H](Cc1cnc[nH]1)NC(=O)[C@H](CO)NC(=O)[C@H](CC(C)C)NC(=O)[C@H](CCCNC(=N)N)NC(=O)[C@@H]1CCCN1C(=O)[C@H](CCCNC(=N)N)NC(=O)[C@@H]1CCC(=O)N1)C(=O)N[C@@H](Cc1c[nH]c2ccccc12)C(=O)N[C@@H](Cc1ccccc1)C(=O)O	–
0.04 nM	1.5 nM	10 nM	19 nM	0.5 h	–	–	–	–	–	–	–	–	CCCC[C@H](NC(=O)[C@@H]1CCCN1C(=O)CNC(=O)[C@H](CCCCN)NC(=O)[C@H](Cc1cnc[nH]1)NC(=O)[C@H](CO)NC(=O)[C@H](CC(C)C)NC(=O)[C@H](CCCNC(=N)N)NC(=O)[C@@H]1CCCN1C(=O)[C@H](CCCNC(=N)N)NC(=O)[C@@H]1CCC(=O)N1)C(=O)N1CCC[C@H]1C(=O)NC(Cc1ccccc1)(Cc1ccccc1)C(=O)O	–
–	–	–	–	6.1 h	–	–	–	–	0.08 nM	4.2 nM	28 nM	33 nM	CCCC[C@H](NC(=O)[C@@H]1CCCN1C(=O)CNC(=O)[C@H](CCCCN)NC(=O)[C@H](Cc1cnc[nH]1)NC(=O)[C@H](CO)NC(=O)[C@H](CC(C)C)NC(=O)[C@H](CCCNC(=N)N)NC(=O)[C@@H]1CCCN1C(=O)[C@H](CCCNC(=N)N)NC(=O)[C@@H]1CCC(=O)N1)C(=O)N[C@H](Cc1cccc2ccccc12)C(=O)N1Cc2ccccc2C[C@H]1C(=O)O	–

More lines, now with the values behind:

Structure (SMILES)	Ki [2]	EC50 [3]	EC50 [4]	EC50 [5]	half-life [6]	Stabilty [7]	AUC [8]	half-life [9]	clearance [10]	Ki ([2]; hek293)	EC50 ([3]; hek293)	EC50 ([4]; hek293)	EC50 ([5]; hek293)	Activity [1]
CCCC[C@H](NC(=O)[C@@H]1CCCN1C(=O)CNC(=O)[C@H](CCCCN)NC(=O)[C@H](Cc1cnc[nH]1)NC(=O)[C@H](CO)NC(=O)[C@H](CC(C)C)NC(=O)[C@H](CCCNC(=N)N)NC(=O)[C@@H]1CCCN1C(=O)[C@H](CCCNC(=N)N)NC(=O)[C@@H]1CCC(=O)N1)C(=O)N[C@@H](Cc1cccc2ccccc12)C(=O)NC(Cc1ccccc1)(Cc1ccccc1)C(=O)O (HELM PEPTIDE1{[Glp].R.P.R.L.S.H.K.G.P.[Nle].[O=C([C@H](Cc1cccc2ccccc12)N[*:1])[*:2]].[O=C(O)C(Cc1ccccc1)(Cc1ccccc1)N[*:1]]}$$$$V2.0) [listing 1 of 2 here]	–	–	–	–	–	–	–	–	–	–	–	–	–	30 mmHg
CCCC[C@H](NC(=O)[C@@H]1CCCN1C(=O)CNC(=O)[C@H](CCCCN)NC(=O)[C@H](Cc1cnc[nH]1)NC(=O)[C@H](CO)NC(=O)[C@H](CC(C)C)NC(=O)[C@H](CCCNC(=N)N)NC(=O)[C@@H]1CCCN1C(=O)[C@H](CCCNC(=N)N)NC(=O)[C@@H]1CCC(=O)N1)C(=O)N[C@H]1Cc2c([nH]c3ccccc23)CN([C@@H](Cc2ccccc2)C(=O)O)C1=O [listing 1 of 2 here]	–	–	–	–	–	–	–	–	–	–	–	–	–	30 mmHg
CCCC[C@H](NC(=O)[C@@H]1CCCN1C(=O)CNC(=O)[C@H](CCCCN)NC(=O)[C@H](Cc1cnc[nH]1)NC(=O)[C@H](CO)NC(=O)[C@H](CC(C)C)NC(=O)[C@H](CCCNC(=N)N)NC(=O)[C@@H]1CCCN1C(=O)[C@H](CCCNC(=N)N)NC(=O)[C@@H]1CCC(=O)N1)C(=O)N[C@H](Cc1cccc2ccccc12)C(=O)N[C@H](Cc1cc(C2CCCC2)c(O)c(C2CCCC2)c1)C(=O)O	1.1 nM	10 nM	178 nM	95 nM	> 24 h	–	–	–	–	–	–	–	–	–
CCCC[C@H](NC(=O)[C@@H]1CCCN1C(=O)CNC(=O)[C@H](CCCCN)NC(=O)[C@H](Cc1cnc[nH]1)NC(=O)[C@H](CO)NC(=O)[C@H](CC(C)C)NC(=O)[C@H](CCCNC(=N)N)NC(=O)[C@@H]1CCCN1C(=O)[C@H](CCCNC(=N)N)NC(=O)[C@@H]1CCC(=O)N1)C(=O)N1CCC[C@H]1C(=O)N1Cc2ccccc2C[C@@H]1C(=O)O	0.07 nM	1 nM	23 nM	10 nM	0.8 h	–	–	–	–	–	–	–	–	–
CCCC[C@H](NC(=O)[C@@H]1CCCN1C(=O)CNC(=O)[C@H](CCCCN)NC(=O)[C@H](Cc1cnc[nH]1)NC(=O)[C@H](CO)NC(=O)[C@H](CC(C)C)NC(=O)[C@H](CCCNC(=N)N)NC(=O)[C@@H]1CCCN1C(=O)[C@H](CCCNC(=N)N)NC(=O)[C@@H]1CCC(=O)N1)C(=O)N1CCC[C@H]1C(=O)N1Cc2ccccc2C[C@H]1C(=O)O	1.1 nM	2.5 nM	88 nM	67 nM	1.3 h	–	–	–	–	–	–	–	–	–
